PolyA inh = polyadenylation inhibitors in yeast reporter cells, primary screen, luminescence, S. cerevisiae | S. cerevisiae SKY197-pL101 polyadenylation reporter, beta-gal luminescence; efflux-impaired pdr1/pdr3 knockout yeast; score 100 = 6 SD above DMSO | activity score, % at 12 µM | hit rate 0.02% among 300,000 | AID 1875, 2009;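 active = lowest replicate activity score at least 50, where 100 means six control SD above control mean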;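 also: yeast exposed to compound for 9 h at 30 °C; higher score means more reporter readthrough which indicates perturbed polyadenylation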
IMP-1 inhibitor = IMP-1 metallo-beta-lactamase inhibitors, primary screen, biochemical, epi-absorbance readout, Pseudomonas aeruginosa enzyme; metallo-beta-lactamase IMP-1 (Pseudomonas aeruginosa); purified IMP-1, nitrocefin hydrolysis, epi-absorbance fluorescence; inhibition, % at 5.6 µM; hit rate 0.45% among 290,000; AID 1556, 2009;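 active = inhibition above the mean plus 3 SD of all compounds in the same screening run, cut at about 4.5% in these data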;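 also: 0% = IMP-1 with DMSO and 100% = DMSO wells lacking enzyme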
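System: purified recombinant IMP-1 beta-lactamase. Medium: Zinc- and detergent-supplemented HEPES buffer, pH 7.1. Compound: one 5.6 µM dose […]. Schedule: 15 min preincubation plus 25 min reaction at 25 °C. Technique: Epi-absorbance fluorescence, 480 nm excitation, 530 nm emission.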
VIM-2 inh = VIM-2 metallo-beta-lactamase inhibitors, primary screen, biochemical, epi-absorbance readout, Pseudomonas aeruginosa enzyme. purified VIM-2, nitrocefin hydrolysis, epi-absorbance fluorescence. inhibition, % at 5.6 µM. hit rate 0.89% among 290,000. AID 1527, 2009;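 active = inhibition above the mean of all tested compounds plus 3 SD, cutoff set per screening run, cut at about 7.5% in these data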;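 also: red hydrolysis product quenches plate fluorescence so inhibitors raise well fluorescence; 0% = enzyme with DMSO and 100% = DMSO without enzyme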
NLRP3 yeast inh = NALP3 inflammasome inhibitors in reconstituted yeast, primary screen, luminescence, uHTS. Yeast reconstituted NLRP3/ASC/caspase-1, beta-gal luminescence, 24 h. inhibition, % at 10 µM. hit rate 0.39% among 330,000;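 active = inhibition of 50% or more; inactive = inhibition below 50%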;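 also: plate controls were induced DMSO wells for no effect and uninduced yeast grown without galactose for full effect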
NALP1 inh = NALP1 inflammasome inhibitors in reconstituted yeast, colorimetric, S. cerevisiae, triplicate retest; inhibition, % at 10 µM; hit rate 0.61% among 280,000; AID 2071, 2009; S. cerevisiae NALP1/ASC/caspase-1 growth, X-gal OD620, 72 h; in the data active = inhibition mostly above about 24%, no sharp cut-off; inactive = mostly below about 32%
Mot1-301 SUMO = yeast Mot1-301 growth rescue at high temperature, primary screen, SUMOylation pathway inhibitor project, S. cerevisiae, ATP luminescence, 38.5C; S. cerevisiae Mot1-301 growth rescue; percent above DMSO median, 100 means doubled; growth rescue, % at 18.8 µM; hit rate 1% among 320,000;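 active = every valid replicate shows activation above 250% relative to neutral control wells; inactive = the rest, any valid replicate at or below 250%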;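 also: OY570 slx delta 5 strain wells were the positive control but not used for scaling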
NALP3 confirm = NALP3 inhibitors retested in yeast, confirmation, luminescence, single concentration; shares compounds with NLRP3 yeast inh; yeast expressing human NALP3; inhibition, % at 10 µM; hit rate 81% among 1,300; AID 435006, 2010; in the data active = inhibition above about 48%
Casp1 ASC ctr = CASP1-PYCARD signaling inhibition in yeast, confirmatory test, counterassay for NLRP3 inhibitor program, one-dose; shares compounds with NLRP3 yeast inh; yeast expressing Caspase-1-ASC, luminescence counter screen; inhibition, % at 10 µM; hit rate 66% among 1,000; AID 488784, 2010
NALP3 retest = NALP3 inhibitors in yeast, repeat test, confirmation, luminescence, single concentration, retest; yeast expressing human NALP3, luminescence read-out; hit rate 53% among 1,000; shares compounds with NLRP3 yeast inh; inhibition, % at 10 µM
* = called active by the depositor; . = no result given. Only some compounds are listed: those with a hit (about 2.9% of all), similar ones and a draw of the others. Rule as the data show it, unless noted: active = inhibition above about 50%; inactive = the rest.

SMILES | PolyA inh | IMP-1 inhibitor | VIM-2 inh | NLRP3 yeast inh | NALP1 inh | Mot1-301 SUMO | NALP3 confirm | Casp1 ASC ctr | NALP3 retest
COc1ccccc1/C=C/c1nc(S(=O)(=O)c2ccccc2)c(NCCN(C)C)o1 | -7.9 | 1.0 | 1.2 | 10.6 | 11.3 | -17.6 | . | . | .
CCCc1nc(SCc2cccnc2)c2c(=O)n(C)c(=O)n(C)c2n1 | -13.5 | -4.5 | 10.3* | 53.6* | 31.5 | 13.8 | 66.3* | 57.5* | 46.7
Cc1[nH]c(C)c(S(=O)(=O)NCCc2ccccc2)c1C(=O)N1CCCC1 | -5.7 | 0.9 | 0.0 | -4.9 | 22.8 | 19.1 | . | . | .
O=C(NCCCN1CCOCC1)c1c(O)c2cc(Br)cc(Br)c2[nH]c1=O | . | -2.4 | 0.8 | 62.7* | -8.2 | -12.2 | 81.2* | 30.7 | 39.2
COc1ccc2cc(C(=O)NCCCN3CCCC3=O)[nH]c2c1 | 16.4 | -0.9 | -1.2 | 4.3 | 10.1 | 10.2 | . | . | .
O=C1C(=C(c2ccccc2)c2ccccc2)Nc2ccccc21 | -18.3 | 0.5 | -2.2 | 62.2* | 7.1 | 96.0 | 7.9 | . | .
COCCC(=O)N1CCC(Oc2ccc(C(=O)N3CCC(N(C)C)C3)cc2)CC1 (stereo unspecified) | -1.3 | -3.0 | 1.7 | 3.6 | 8.1 | -21.8 | . | . | .
COc1ccc(C(=O)CC(=O)C(=O)Nc2c(C)cccc2C)cc1 | -2.9 | -2.2 | -2.1 | 36.7 | 0.1 | 4.2 | . | . | .
CCc1ccc(NC(=O)c2cnc(N3CCN(c4ccccn4)CC3)c3ccccc23)cc1 | 17.6 | -0.8 | -0.3 | 23.4 | -2.2 | 519.5 | . | . | .
CC(Sc1nnc(-c2ccco2)n1C)C(=O)NC1CCCC1 (stereo unspecified) | . | . | . | 8.4 | . | 9.1 | . | . | .
CC1CCCN(c2ncnc3c2cnn3-c2ccccc2)C1 (stereo unspecified) | 8.0 | . | . | 53.8* | 33.3 | 4.1 | 61.5* | . | .
C=CCn1c(SCC(=O)Nc2ccc(O)cc2)nc2sc(CC)cc2c1=O | -5.1 | -1.9 | 0.1 | 4.8 | -4.4 | 53.2 | . | . | .
O=C(/C=C/c1ccccc1[N+](=O)[O-])Nc1cccc(S(=O)(=O)NC2=NCCCCC2)c1 | . | . | . | 8.6 | . | . | . | . | .
Cc1n[nH]c(=S)n1/N=C/c1ccc(-c2ccccc2[N+](=O)[O-])o1 | 8.5 | -3.2 | 0.7 | 28.1 | 4.9 | 173.3 | . | . | .
COc1ccc(N2CCN(C(=O)Nc3cccc(C(F)(F)F)c3)CC2)cc1 | -7.6 | 0.2 | -2.0 | -104.5 | 8.8 | 456.2 | -12.4 | . | .
CC1CN(c2nc3ccccn3c(=O)c2C=O)CC(C)O1 (stereo unspecified) | 3.0 | -2.7 | -3.5 | -0.1 | -17.2 | 288.5 | . | . | .
CC12CC3(C)CC(C)(C1)CC(NC(=O)N1CCCC1)(C2)C3 | -69.3 | -1.2 | -2.2 | 93.8* | 7.5 | -25.5 | 48.8* | 98.5* | 98.7*
Cc1ccc(C)c(/C=C/C(=O)c2ccccc(=O)c2O)c1 | 16.5 | 2.7 | -4.2 | . | 27.8 | 41.7 | . | . | .
CCCCCc1nnc(NC(=O)OCCC)s1 | 3.7 | -3.1 | -1.8 | 53.9* | 27.8 | 16.9 | 72.8* | 56.6* | 47.5
Cn1cccc1-c1nc2ccccc2n1Cc1ccccc1 | -22.3 | -4.4 | -1.9 | -107.9 | -7.5 | 590.6 | -15.2 | . | .
O=C(Nc1ccc(Nc2ccccc2)cc1)C(Cl)(Cl)Cl | -10.1 | -1.8 | 3.1 | 60.7* | 35.9 | 22.5 | 68.0* | . | .
O=C(Nc1cc(Cl)ccc1O)c1cc(-c2ccco2)on1 | -9.2 | -1.7 | -1.5 | 50.2* | 8.2 | 17.0 | 65.7* | 38.8 | 38.6
N#Cc1nc(COc2ccc(Br)cc2)oc1N1CCCC1 | -12.3 | -4.5 | -3.0 | 53.9* | 11.5 | 20.6 | 61.8* | 50.5* | 41.2
Cc1c(NC(=O)OCCNC(=O)Nc2ccccc2)sc(=S)n1C | -20.7 | -2.0 | -1.8 | 16.8 | -3.9 | 212.8 | . | . | .
Cc1ccc2oc(C(=O)N3CCC(O)(c4ccccc4)CC3)c(C)c2c1 | 14.8 | -0.7 | -0.3 | 16.5 | . | 134.7 | . | . | .
SMILES | PolyA inh | IMP-1 inhibitor | VIM-2 inh | NLRP3 yeast inh | NALP1 inh | Mot1-301 SUMO | NALP3 confirm | Casp1 ASC ctr | NALP3 retest
COCCn1c(C)cc(C(=O)COc2ccc(N(C)S(=O)(=O)c3ccc(C)cc3)cc2)c1C | . | . | . | 11.3 | . | -5.1 | . | . | .
COc1ccc(CNCC(O)COc2ccc(C(C)(C)c3ccccc3)cc2)cc1 (stereo unspecified) | 6.0 | -1.0 | 0.2 | 52.8* | 17.2 | 10.1 | 76.0* | . | .
COc1ccc(Nc2cc(=O)n(C3CCCCC3)c(=O)[nH]2)c(OC)c1 | 2.0 | -1.2 | -5.2 | 4.0 | 15.4 | 169.3 | . | . | .
Fc1ccc(CSc2nnc(-c3cnccn3)n2Cc2ccco2)cc1 | -8.6 | -0.2 | 0.8 | -122.6 | 6.8 | -0.2 | -21.0 | . | .
CCOc1ccc(C(=O)NCC(=O)NNC(=O)c2ccco2)cc1OCC | . | . | . | 8.7 | . | -4.3 | . | . | .
CCCCCCN[C@H]1CCC2C3CC=C4C[C@@H](O)CC[C@]4(C)C3CC[C@@]21C (stereo partly specified) | . | . | . | 61.6* | . | 158.5 | 65.5* | . | .
O=C(CNC(=O)c1ccccc1Br)N/N=C/c1ccccc1O | -11.0 | -3.0 | -2.3 | 4.8 | -1.5 | 5.0 | . | . | .
Cc1ccc2nc(SCC(=O)Nc3cccnc3Cl)[nH]c2c1 | . | . | . | 13.1 | . | 17.8 | . | . | .
CCOc1ccc(S(=O)(=O)NCc2ccc3c(c2)OCO3)cc1NC(C)=O | 11.3 | 0.3 | -0.6 | 4.5 | 4.6 | 15.0 | . | . | .
O=C(Nc1ccc2c(c1)OCO2)c1cccc(Cl)c1 | 18.2 | -6.9 | -1.7 | 55.7* | -11.5 | 7.2 | 57.8* | 62.2* | 60.6*
CCc1ccc(NC(=O)C2CCCN(S(=O)(=O)c3cnc[nH]3)C2)cc1 (stereo unspecified) | 4.1 | -0.4 | 0.3 | 5.9 | 22.9 | -2.3 | . | . | .
CN(CCO)c1cc(Sc2nc3ccccc3s2)c2nonc2c1[N+](=O)[O-] | -8.6 | -0.8 | -1.8 | 62.1* | -10.5 | 165.9 | 64.6* | . | .
CN(C)c1cc2c(c(N(C)C)c1)C(=O)c1ccccc1C2=O | -21.4 | -3.2 | 4.0 | 52.1* | 0.5 | -25.4 | 47.5 | 50.6* | 49.9
O=C(Nc1ccc(N2CCCCCC2)cc1)c1ccccc1Cl | -22.2 | -2.7 | -2.7 | 16.0 | 11.0 | 0.0 | . | . | .
